Broadly, the EC50 is the concentration giving half of the maximal effect. Low values mean greater potency, high ones weaker potency. For orientation: IC50 means the midpoint of a concentration-inhibition curve. One may read the CC50 as the concentration that lowers cell viability or growth by half. Higher therefore signals better tolerance by the cells. The term AUC denotes concentration integrated over time. A high value points to high exposure.

The values below come from ChEMBL document CHEMBL3124900, “Discovery and early clinical evaluation of BMS-605339, a potent and orally efficacious tripeptidic acylsulfonamide NS3 protease inhibitor for the treatment of hepatitis C virus infection” (J Med Chem, 2014).

One series relates to Hepatitis C virus. As to the kind of experiment: Antiviral activity against Hepatitis C virus genotype 1b Con1 after 4 days by cell-based replicon assay. The series is classed as functional, organism-based, Hepacivirus hominis. Particulars: isolate Con1, 96 h. (Replicon systems follow genome replication, usually without infectious particles.)
The nature of series [1]: Inhibition of Hepatitis C virus genotype 1a H77 recombinant NS3/4A protease expressed in Escherichia coli BL21 (DE3) cell using Ac-Asp-Glu-Asp(EDANS)-Glu-Glu-Abu[C(O)-O]-Ala-Ser-Lys(DABCYL)-NH2 as substrate by FRET assay. More on the design: species or system Hepatitis C virus (isolate H77).
A short description of series [2]: Cytotoxicity against human HuH7 cells. Particulars: Huh-7 cells. The series is classed as cell-based.
In another series the test system is Liver. As to the kind of experiment: Drug uptake in intraduodenally dosed Sprague-Dawley rat liver measured per gm of tissue over 4 hrs by LC/MS/MS analysis. The series is classed as ADME, organism-based. The note with it: in vivo, other. The gist of the method: (§1)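 Abbreviated rat screen: surgically prepared rats were dosed intraduodenally. Plasma was sampled over 4 h, and liver was collected at the 4 h end point. Plasma was precipitated with two volumes of ACN plus internal standard. Liver was weighed and homogenized in 2 volumes of 20% Hanks buffered salt solution/80% ACN. Both were quantified by LC/MS/MS.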

Series [3] is described as follows: AUC in intraduodenally dosed Sprague-Dawley rat plasma measured over 4 hrs by LC/MS/MS analysis. It is filed as ADME, organism-based. Details: time < 4 hr, route intraduodenal. The note with it: Sprague-Dawley, plasma. The essentials:
as §1

Molecule `C=C[C@@H]1C[C@]1(NC(=O)[C@@H]1C[C@@H](Oc2cc(-c3ccccc3)nc3cc(OC)ccc23)CN1C(=O)[C@@H](NC(=O)OC(C)(C)C)C(C)(C)C)C(=O)NS(=O)(=O)C(C)C` displayed an EC50 in the series with Hepatitis C virus of 97 nM. Further, the IC50 in series [1] was found to be 19 nM.

Take `C=C[C@@H]1C[C@]1(NC(=O)[C@@H]1C[C@@H](Oc2ccncc2)CN1C(=O)[C@@H](NC(=O)OC(C)(C)C)C(C)(C)C)C(=O)NS(=O)(=O)C1CC1`: it took 25000 nM to reach a half-maximal effect in the series with Hepatitis C virus (EC50). The IC50 in series [1] amounted to 84 nM.

Take `C=C[C@@H]1C[C@]1(NC(=O)[C@@H]1C[C@@H](Oc2cc(-c3ccccc3)nc3cc(OC)ccc23)CN1C(=O)[C@@H](NC(=O)OC(C)(C)C)C(C)(C)C)C(=O)NS(=O)(=O)CC`: the EC50 with Hepatitis C virus amounted to 133 nM. Moreover, the IC50 in series [1] turned out to be 6 nM.

As for `C=C[C@@H]1C[C@]1(NC(=O)[C@@H]1C[C@@H](Oc2cc(-c3ccccc3)nc3cc(OC)ccc23)CN1C(=O)[C@@H](NC(=O)OC(C)(C)C)C(C)(C)C)C(=O)NS(=O)(=O)C1CCCCC1`, the EC50 in the series on Hepatitis C virus was determined as 210 nM. The IC50 in series [1] came out at 149 nM.

In the series on Hepatitis C virus, `C=C[C@@H]1C[C@]1(NC(=O)[C@@H]1C[C@@H](Oc2nccc3cccc(C)c23)CN1C(=O)[C@@H](NC(=O)OC(C)(C)C)C(C)(C)C)C(=O)NS(=O)(=O)C1CC1` showed a concentration for a half-maximal effect (EC50) of 500 nM. Further, the half-inhibitory concentration (IC50) in series [1] was 149 nM. This molecule also had a CC50 in series [2] of over 100000 nM.

Regarding `C=C[C@@H]1C[C@]1(NC(=O)[C@@H]1C[C@@H](Oc2nccc3cc(-n4cccn4)ccc23)CN1C(=O)[C@@H](NC(=O)OC(C)(C)C)C(C)(C)C)C(=O)NS(=O)(=O)C1CC1`, the EC50 in the series with Hepatitis C virus came out at 64 nM. Besides, in series [1], the concentration for half-maximal inhibition (IC50) is 4 nM. Besides, the CC50 in series [2] is 94000 nM.

For the molecule `C=C[C@@H]1C[C@]1(NC(=O)[C@@H]1C[C@@H](Oc2nccc3cc(O)ccc23)CN1C(=O)[C@@H](NC(=O)OC(C)(C)C)C(C)(C)C)C(=O)NS(=O)(=O)C1CC1`, a half-maximal effect in the series with Hepatitis C virus (EC50) was put at 67 nM. The IC50 in series [1] worked out at 3 nM. This molecule returned a 50% cytotoxic concentration (CC50) in series [2] of over 100000 nM.

For the molecule `C=C[C@@H]1C[C@]1(NC(=O)[C@@H]1C[C@@H](Oc2ncc(Cl)c3ccccc23)CN1C(=O)[C@@H](NC(=O)OC(C)(C)C)C(C)(C)C)C(=O)NS(=O)(=O)C1CC1`, the response in the series on Hepatitis C virus was half-maximal at 41 nM (EC50). For the same molecule, the IC50 in series [1] turned out to be 8 nM. Also, the CC50 in series [2] came out at 45000 nM.

For `C=C[C@@H]1C[C@]1(NC(=O)[C@@H]1C[C@@H](Oc2cc(-c3ccccc3)nc3cc(OC)ccc23)CN1C(=O)CNC(=O)OC(C)(C)C)C(=O)NS(=O)(=O)C1CC1`, in the series with Hepatitis C virus, the EC50 turned out to be 893 nM. The half-inhibitory concentration (IC50) in series [1] was found to be 16 nM.

Consider `COc1ccc2c(O[C@@H]3C[C@@H](C(=O)NC4(C(=O)NS(=O)(=O)C5CC5)CC4)N(C(=O)[C@@H](NC(=O)OC(C)(C)C)C(C)(C)C)C3)cc(-c3ccccc3)nc2c1`, for which, in the series on Hepatitis C virus, the concentration giving a half-maximal response (EC50) came to 437 nM. Also, in series [1], the IC50 was found to be 12 nM.

Turning to `C=C[C@@H]1C[C@]1(NC(=O)[C@@H]1C[C@@H](Oc2nccc3cc(C#N)ccc23)CN1C(=O)[C@@H](NC(=O)OC(C)(C)C)C(C)(C)C)C(=O)NS(=O)(=O)C1CC1`, the EC50 in the series on Hepatitis C virus came to 586 nM. In addition, the 50% inhibitory concentration (IC50) in series [1] amounted to 4 nM. For the same molecule, the 50% cytotoxic concentration (CC50) in series [2] is over 100000 nM.

In turn, `C=C[C@@H]1C[C@]1(NC(=O)[C@@H]1C[C@@H](Oc2cc(-c3ccccc3)nc3cc(OC)ccc23)CN1C(=O)[C@@H](N)C(C)(C)C)C(=O)NS(=O)(=O)C1CC1` registered a concentration for a half-maximal effect (EC50) with Hepatitis C virus of 860 nM. Further, in series [1], the IC50 was found to be 30 nM.

In turn, `C=C[C@@H]1C[C@]1(NC(=O)[C@@H]1C[C@@H](Oc2nc(-c3ccccc3)cc3ccccc23)CN1C(=O)[C@@H](NC(=O)OC(C)(C)C)C(C)(C)C)C(=O)NS(=O)(=O)C1CC1` showed an EC50 with Hepatitis C virus of 9 nM. Besides, the 50% inhibitory concentration (IC50) in series [1] turned out to be 3 nM. The molecule further displayed a half-maximal cytotoxic concentration (CC50) in series [2] of 12000 nM.

In the series on Hepatitis C virus, `C=C[C@@H]1C[C@]1(NC(=O)[C@@H]1C[C@@H](Oc2nccc3cc(C(C)(C)C)ccc23)CN1C(=O)[C@@H](NC(=O)OC(C)(C)C)C(C)(C)C)C(=O)NS(=O)(=O)C1CC1` yielded a 50% effective concentration (EC50) of 209 nM. Besides, the half-inhibitory concentration (IC50) in series [1] is 31 nM. Also, the 50% cytotoxic concentration (CC50) in series [2] stood at 15000 nM.

Regarding `C=C[C@@H]1C[C@]1(NC(=O)[C@@H]1C[C@@H](Oc2nccc3c(F)cccc23)CN1C(=O)[C@@H](NC(=O)OC(C)(C)C)C(C)(C)C)C(=O)NS(=O)(=O)C1CC1`, in the series on Hepatitis C virus, the 50% effective concentration (EC50) came to 94 nM. Moreover, in series [1], the IC50 is 55 nM. This molecule displayed a cytotoxic concentration (CC50) in series [2] of over 100000 nM.

As to `C=C[C@@H]1C[C@]1(NC(=O)[C@@H]1C[C@@H](Oc2cc(-c3ccccc3)nc3cc(OC)ccc23)CN1C(=O)[C@@H](NC(=O)OC(C)(C)C)C(C)(C)C)C(=O)NS(=O)(=O)c1ccccc1`, in the series with Hepatitis C virus, the 50% effective concentration (EC50) stood at 20 nM. For the same molecule, the concentration for half-maximal inhibition (IC50) in series [1] turned out to be 8 nM.

In the series with Hepatitis C virus, `C=C[C@@H]1C[C@]1(NC(=O)[C@@H]1C[C@@H](Oc2cc(-c3ccccc3)nc3cc(OC)ccc23)CN1C(=O)[C@@H](NC(=O)OC(C)(C)C)C(C)(C)C)C(=O)NS(C)(=O)=O` showed a 50% effective concentration (EC50) of 600 nM. For the same molecule, in series [1], the IC50 is 36 nM.

`C=C[C@@H]1C[C@]1(NC(=O)[C@@H]1C[C@@H](Oc2cc(-c3ccccc3)nc3cc(OC)ccc23)CN1C(=O)[C@@H](NC(=O)OC(C)(C)C)C(C)(C)C)C(=O)NS(=O)(=O)C1CCC1` displayed an EC50 in the series on Hepatitis C virus of 29 nM. Also, the IC50 in series [1] worked out at 7 nM.

With `C=C[C@@H]1C[C@]1(NC(=O)[C@@H]1C[C@@H](Oc2nccc3cc(Cl)ccc23)CN1C(=O)[C@@H](NC(=O)OC(C)(C)C)C(C)(C)C)C(=O)NS(=O)(=O)C1CC1`, the EC50 in the series on Hepatitis C virus amounted to 833 nM. Further, the IC50 in series [1] was found to be 36 nM. The midpoint of cytotoxicity in series [2], the CC50, lay at 44000 nM.

On to `C=C[C@@H]1C[C@]1(NC(=O)[C@@H]1C[C@@H](Oc2nccc3cc(C)ccc23)CN1C(=O)[C@@H](NC(=O)OC(C)(C)C)C(C)(C)C)C(=O)NS(=O)(=O)C1CC1`, for which the 50% effective concentration (EC50) with Hepatitis C virus came to 100 nM. Moreover, the IC50 in series [1] was 4 nM. In addition, the CC50 in series [2] was 92000 nM.

Take `C=C[C@@H]1C[C@]1(NC(=O)[C@@H]1C[C@@H](Oc2nccc3c(N4CCOCC4)cccc23)CN1C(=O)[C@@H](NC(=O)OC(C)(C)C)C(C)(C)C)C(=O)NS(=O)(=O)C1CC1`: the response with Hepatitis C virus was half-maximal at 966 nM (EC50). In addition, the IC50 in series [1] was determined as 96 nM. Moreover, in series [2], the CC50 was over 100000 nM.

In the case of `C=C[C@@H]1C[C@]1(NC(=O)[C@@H]1C[C@@H](Oc2ccnc(-c3ccccc3)c2)CN1C(=O)[C@@H](NC(=O)OC(C)(C)C)C(C)(C)C)C(=O)NS(=O)(=O)C1CC1`, in the series with Hepatitis C virus, the EC50 is 267 nM. In series [1], the IC50 was 10 nM. In the series with Liver, this molecule came in with a Drug uptake of 319 ng.

Molecule `C=C[C@@H]1C[C@]1(NC(=O)[C@@H]1C[C@@H](Oc2nccc3cc(C(=O)N(C)C)ccc23)CN1C(=O)[C@@H](NC(=O)OC(C)(C)C)C(C)(C)C)C(=O)NS(=O)(=O)C1CC1` registered an EC50 with Hepatitis C virus of 11000 nM. For the same molecule, the IC50 in series [1] came out at 476 nM. Also, in series [2], the CC50 was over 100000 nM.

For the molecule `C=C[C@@H]1C[C@]1(NC(=O)[C@@H]1C[C@H](Oc2nccc3cc(OC)ccc23)CN1C(=O)[C@@H](NC(=O)OC(C)(C)C)C(C)(C)C)C(=O)NS(=O)(=O)C1CC1`, in series [3], the AUC at 4 h was 0.25 µM·h. In addition, in series [1], the IC50 was 5000 nM. This molecule also returned a Drug uptake in the series on Liver of 3058 ng.

Molecule `C=C[C@@H]1C[C@]1(NC(=O)[C@@H]1C[C@@H](Oc2nccc3ccc(C)cc23)CN1C(=O)[C@@H](NC(=O)OC(C)(C)C)C(C)(C)C)C(=O)NS(=O)(=O)C1CC1` returned an EC50 in the series on Hepatitis C virus of 100 nM. Moreover, the IC50 in series [1] was 7 nM. The same molecule yielded a CC50 in series [2] of 86000 nM.

`C=C[C@@H]1C[C@]1(NC(=O)[C@@H]1C[C@@H](Oc2cc(-c3ccccc3)nc3cc(OC)ccc23)CN1C(=O)[C@@H](NC(=O)OC(C)(C)C)C(C)(C)C)C(=O)NS(=O)(=O)C1CCCC1` had a concentration giving a half-maximal response (EC50) in the series with Hepatitis C virus of 170 nM. Moreover, the IC50 in series [1] came out at 71 nM.
